# Screening data from PubChem BioAssay.
# Arr AP2 block: human beta-arrestin and AP2 interaction inhibition | FITC-arrestin peptide / GST-AP2 beads, flow cytometry; AP2 beta2 appendage carries R879A mutation | inhibition, % at 10 µM | hit rate 0.31% among 340,000;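 active = inhibition above a set limit, near 3 SD of compounds lacking own fluorescence, cut at about 54% in these data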;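 note: plate controls were DMSO wells for no effect and 5 µM unlabelled arrestin peptide for full effect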
#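 system = GST-tagged AP2 beta2-adaptin appendage (R879A) on 4 µm glutathione beads | reagent = FITC-labelled arrestin peptide probe, 50 nM final | schedule = compound with beads 12 min RT, then probe 1 h RT | signal = HyperCyt-sampled flow cytometry, FL1 channel, ex 488/em 535 nm | read-out = percent response from loss of bead-bound FITC fluorescence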
# MEKK3 PB1 HTS: raises or lowers MEK5 binding to the human MEKK3 PB1 domain; bead-based flow cytometry, Alexa488-MEK5 binding to MEKK3; actives lie on both sides; 0 = blocked by unlabeled MEK5, 100 = vehicle; binding response (% of control), % at 10 µM; AID 1529; hit rate 1.4% among 290,000; Q99759;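 active = binding response more than 3 SD above or below the average of its plate-row segment, actives on both sides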;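 note: Alexa488 bead fluorescence after subtracting the streptavidin-only scavenger bead signal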
# MEKK2 WT-MEK5: raises or lowers MEK5 binding to wildtype human MEKK2 PB1 domain; Q9Y2U5; bead flow cytometry, Alexa488-MEK5 binding to MEKK2 WT; actives lie on both sides; binding response (% of control), % at 10 µM; hit rate 1.1% among 290,000; AID 1531; in the data active = binding response below about 67% or above about 130%
# MEKK2 mut-MEK5: signal of MEK5 binding to mutant human MEKK2 PB1 domain; bead flow cytometry, Alexa488-MEK5 binding to MEKK2 mutant; percent response, % at 10 µM; hit rate 0.35% among 290,000; AID 1530; in the data active = percent response above about 24%, passing the limit was not always enough
# MEKK2wt confirm: raises or lowers MEK5 binding to wildtype human MEKK2, retest. bead flow cytometry, Alexa488-MEK5 binding to MEKK2 WT; actives lie on both sides. shares compounds with MEKK3 PB1 HTS. hit rate 2.4% among 5,900. AID 1892. binding response (% of control), % at 10 µM; in the data active = binding response below about 16% or above about 210%; inactive = in between
# MEKK2mut-MEK5: signal of MEK5 binding to mutant human MEKK2, retest. shares compounds with MEKK3 PB1 HTS. bead flow cytometry, Alexa488-MEK5 binding to MEKK2 mutant. percent response, % at 10 µM. hit rate 2% among 5,900; in the data active = percent response mostly above about 71%, no sharp cut-off; inactive = mostly below about 38%;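 note: higher means compound restores mutant binding toward wildtype level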
# MEKK3-MEK5 inh: confirmation of inhibitors of MEK5 binding to human MEKK3. bead flow cytometry, Alexa488-MEK5 binding to MEKK3; hits give low values. shares compounds with MEKK3 PB1 HTS. hit rate 1.8% among 5,900. binding response (% of control), % at 10 µM. AID 1894;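 active = binding response below 72% of control, or above a set upper limit, though filed actives all read lower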;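 note: 100% = DMSO only wells and 0% = binding blocked by excess unlabeled MEK5; lower values mean stronger disruption of MEK5 binding to MEKK3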
# * = called active by the depositor; x = no result given; ! = a repeat was not active; [ ] = another dose, or the depositor's remark. Compounds with a hit are over-represented: about 2.3% of the library has one in this group of screens.
SMILES,Arr AP2 block,MEKK3 PB1 HTS,MEKK2 WT-MEK5,MEKK2 mut-MEK5,MEKK2wt confirm,MEKK2mut-MEK5,MEKK3-MEK5 inh
Cc1cc2nc(CSc3ccccc3)cc(=O)n2[nH]1,1,97,97,-3,x,x,x
Cn1c(SCC(=O)NNC(=O)c2ccc(Br)cc2)nnc1-c1cccnc1,32,110,109,7,x,x,x
Cc1noc(C)c1C(=O)OCC(=O)NCc1ccccc1,-9,x,x,x,x,x,x
Cc1nn(-c2ccccc2)c2c1CC(=O)Nc1ccccc1-2,16,x,x,x,x,x,x
CC(=O)Nc1ccc(C(=O)OCC(=O)/C(C#N)=C(\C)N)cc1,22,105,104,-2,x,x,x
CCOC(=O)CSC1=N/C(=C\c2cc(OC)c(OC)c(OC)c2)C(=O)N1C,-4,153*,106,1,97,-8,101
Cc1cc(C)c(NC(=O)CNC(=O)COC(=O)C2=COCCO2)c(C)c1,13,x,x,x,x,x,x
Cc1ccc(C)n1-c1nnc(N2CCC(C(=O)NCCCN3CCN(C)CC3)CC2)s1,19,103,111,2,x,x,x
CC12CCC(C(=O)Nc3ccncc3)(CC1O)C2(C)C (stereo not given),-6,103,103,4,x,x,x
Cc1oc(C)c(C(=O)O)c1C(=O)O,-1,45*[inhibitor],55,-15,103,4,103
COc1cc2c3nnc(-c4ccc(F)cc4)c-3cn(Cc3ccc(F)cc3)c2cc1OC,9,91,193*,36*,190,57,100
COCCn1c(SCC(=O)NC2CCCC2)nnc1C(C)C,-1,103,105,-1,x,x,x
CC1([N+](=O)[O-])COC2(CCCCC2)OC1,-11,x,x,x,x,x,x
Cn1c(=O)c2c(nc3n2CC(COc2ccccc2)O3)n(C)c1=O (stereo not given),-12,103,105,-2,x,x,x
Cn1c(COc2ccccc2)nnc1SCC(=O)Nc1ccc(S(N)(=O)=O)cc1,21,82,89,-7,x,x,x
CC1CCN(S(=O)(=O)c2ccc(NC(=O)Cc3ccccc3)cc2)CC1,2,0.0*[inhibitor],-5.0*[inhibitor],-40,100,-4,99
COc1ccccc1N(C)S(=O)(=O)c1ccc(C(=O)OCC(=O)Nc2ccccc2F)cc1,37,46*[inhibitor],45*[inhibitor],-16,94,0,99
CCCCN(C(=O)c1cc(CC)c(C)s1)c1c(N)n(CCC)c(=O)[nH]c1=O,-12,x,x,x,x,x,x
CCCCCc1cc(=O)oc2c(C(CCN3CCCCC3)c3cc(OC)c(OC)c(OC)c3)c(OC)cc(OC)c12 (stereo not given),-3,108,147*,13,155,25,102
CCCC(=O)N/C(N)=N/c1nc(C)c2cc(C)ccc2n1,11,105,107,9,x,x,x
CNCc1ccccc1Sc1cccc2ccccc12,4,154*,122,2,125,12,104
CSc1ccc(CN2CCC(CO)(Cc3ccc(Cl)cc3)CC2)cc1,5,105,140*,19,137,21,106
CC(=O)Nc1nnc(SCC(=O)N2CCCc3ccccc32)s1,-12,88,96,-3,x,x,x
Cc1nc(C)c(C(=O)Nc2cccc(Cl)c2)o1,4,77*[inhibitor],84,-6,103,4,101
CNCCCC12CCC(c3ccccc31)c1ccccc12,-6,111,137*!,7,106,1,94
COc1ccc2c(C)c(C)c(=O)oc2c1OC,-6,2.0*[inhibitor],0.0*[inhibitor],-26,104,-1,101
